Data published in ChEMBL document CHEMBL2021913, “Synthesis and biological evaluation of some novel thiazole substituted benzotriazole derivatives” (2012).
Converted amounts (≈) assume the structure as drawn. The source made the active and inactive calls. The calls are words filed in the database; no cut-off is given here.

How the values were obtained:
Assay type in all cases: functional
Candida albicans [1] = experiment: Antimicrobial activity against Candida albicans 3471 at 128 ug/disc at 37 degC after 24 to 72 hrs by agar-well diffusion assay; conditions: for zone of inhibition at 128 µg/disc: read-out: DIZ
Procedure, shortened: (§1)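 Potato dextrose agar base plates overlaid with seeded agar cooled to 40 °C and inoculated with spores from 10-day cultures, final 1 × 10⁶ spores/mL. Compounds dissolved in DMSO at 128 µg/mL and applied on 6 mm filter-paper discs placed on chilled seeded medium. Nystatin positive control, DMSO negative control. Incubation 24–72 h at 37 °C. Inhibition zone diameter read by vernier caliper.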

Pseudomonas aeruginosa [2] = experiment: Antimicrobial activity against Pseudomonas aeruginosa 2036 at 35 degC after 18 to 24 hrs by NCCLS method based antimicrobial assay; conditions: for MBC: read-out: MBC99.9
Escherichia coli [3] = experiment: Antimicrobial activity against Escherichia coli 2109 at 35 degC after 18 to 24 hrs by NCCLS method based antimicrobial assay; conditions: for MBC: read-out: MBC99.9
Candida albicans [4] = experiment: Antimicrobial activity against Candida albicans 3471 at 35 degC after 48 hrs by CLSI method based antimicrobial assay; conditions: for MFC: read-out: MFC99.9
Procedure, shortened: (§2)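 Broth microdilution following CLSI guidelines over 256 to 1 µg/mL. MIC90 is the lowest concentration completely inhibiting growth. For MFC, 0.1 mL from each tube spread on agar and CFU counted after 48 h at 35 °C; MFC is lowest concentration killing 99.9% of inoculum. MFC/MIC ratio calculated: […], ≤4 as fungicidal.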

Staphylococcus aureus [5] = experiment: Antimicrobial activity against Staphylococcus aureus 2079 at 128 ug/disc at 35 degC after 24 hrs by agar-well diffusion assay; conditions: for zone of inhibition at 128 µg/disc: Staphylococcus aureus, 2079, 24 h, read-out: DIZ
Procedure, shortened: (§3)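 Agar-well diffusion: 24 h bacterial cultures adjusted to 0.5 McFarland (1.5 × 10⁸ CFU/mL) and mixed into molten Mueller-Hinton agar before pouring. 6 mm wells punched and each filled with 50 µL of compound stock or control. Plates incubated 35 °C for 24 h. Zone of growth inhibition diameter measured with vernier caliper.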

Aspergillus niger [6] = experiment: Antimicrobial activity against Aspergillus niger 545 at 35 degC after 48 hrs by CLSI method based antimicrobial assay; conditions: for MFC: read-out: MFC99.9; procedure, shortened: as §2
Staphylococcus aureus [7] = experiment: Antimicrobial activity against Staphylococcus aureus 2079 at 35 degC after 18 to 24 hrs by NCCLS method based antimicrobial assay; conditions: for MBC: read-out: MBC99.9
Aspergillus niger [8] = experiment: Ratio of MFC99.9 to MIC90 for Aspergillus niger 545 at 35 degC after 48 hrs by CLSI method based antimicrobial assay; procedure, shortened: as §2
Escherichia coli [9] = experiment: Antimicrobial activity against Escherichia coli 2109 at 128 ug/disc at 35 degC after 24 hrs by agar-well diffusion assay; conditions: Escherichia coli, 2109, 24 h; read-out: DIZ; procedure, shortened: as §3
Aspergillus niger [10] = experiment: Antimicrobial activity against Aspergillus niger 545 at 128 ug/disc at 37 degC after 24 to 72 hrs by agar-well diffusion assay; conditions: read-out: DIZ; procedure, shortened: as §1
Bacillus subtilis [11] = experiment: Antimicrobial activity against Bacillus subtilis 2250 at 128 ug/disc at 35 degC after 24 hrs by agar-well diffusion assay; procedure, shortened: as §3
Pseudomonas aeruginosa [12] = experiment: Antimicrobial activity against Pseudomonas aeruginosa 2036 at 128 ug/disc at 35 degC after 24 hrs by agar-well diffusion assay; conditions: for zone of inhibition at 128 µg/disc: Pseudomonas aeruginosa, 2036, 24 h, read-out: DIZ; procedure, shortened: as §3
Bacillus subtilis [13] = experiment: Antimicrobial activity against Bacillus subtilis 2250 at 35 degC after 18 to 24 hrs by NCCLS method based antimicrobial assay; conditions: for MBC: read-out: MBC99.9
Candida albicans [14] = experiment: Ratio of MFC99.9 to MIC90 for Candida albicans 3471 at 35 degC after 48 hrs by CLSI method based antimicrobial assay; procedure, shortened: as §2

Row | Molecule | zone of inhibition at 128 µg/disc (Candida albicans [1]) | MIC (Pseudomonas aeruginosa [2]) | MBC (Pseudomonas aeruginosa [2]) | MIC (Escherichia coli [3]) | MBC (Escherichia coli [3]) | MIC (Candida albicans [4]; Candida albicans, 3471, 48 h) | MFC (Candida albicans [4]; Candida albicans, 3471, 48 h) | MIC (Aspergillus niger [6]; Aspergillus niger, 545, 48 h) | MFC (Aspergillus niger [6]; Aspergillus niger, 545, 48 h) | MIC (Staphylococcus aureus [7]) | Ratio (Aspergillus niger [8]) | zone of inhibition at 128 µg/disc (Escherichia coli [9]) | zone of inhibition at 128 µg/disc (Aspergillus niger [10]) | diameter of the inhibition zone (DIZ) (Bacillus subtilis [11]) | zone of inhibition at 128 µg/disc (Pseudomonas aeruginosa [12]) | MBC99.9 (Bacillus subtilis [13]) | MIC (Bacillus subtilis [13]) | Ratio (Candida albicans [14]) | zone of inhibition at 128 µg/disc (Staphylococcus aureus [5]) | MBC (Staphylococcus aureus [7]) | also measured
1 | Fc1ccc(-c2csc(N/N=C(/Cn3nnc4ccccc43)c3ccc(Br)cc3)n2)cc1 | 16.8 mm | 32 µg/mL (≈ 63.1 µM) | 64 µg/mL (≈ 126 µM) | 128 µg/mL (≈ 252 µM) | 128 µg/mL (≈ 252 µM) | 32 µg/mL (≈ 63.1 µM) | 128 µg/mL (≈ 252 µM) | 32 µg/mL (≈ 63.1 µM) | 64 µg/mL (≈ 126 µM) | inactive | 2 | 18.7 mm | 17.6 mm | inactive | 19.8 mm | inactive | inactive | 4 | – | – | diameter of the inhibition zone (DIZ) (Staphylococcus aureus [5]): inactive; MBC99.9 (Staphylococcus aureus [7]): inactive
2 | Clc1ccc(/C(Cn2nnc3ccccc32)=N\Nc2nc(-c3ccc(Cl)cc3)cs2)cc1 | 21 mm | 128 µg/mL (≈ 267 µM) | 128 µg/mL (≈ 267 µM) | inactive | – | 16 µg/mL (≈ 33.4 µM) | 32 µg/mL (≈ 66.8 µM) | 32 µg/mL (≈ 66.8 µM) | 32 µg/mL (≈ 66.8 µM) | 64 µg/mL (≈ 134 µM) | 1 | – | 18.2 mm | – | 11.3 mm | – | 32 µg/mL (≈ 66.8 µM) | 2 | 27.9 mm | 32 µg/mL (≈ 66.8 µM) | MBC99.9 (Escherichia coli [3]): inactive; zone of inhibition at 128 µg/disc (Bacillus subtilis [11]; Bacillus subtilis, 2250, 24 h, read-out: DIZ): 25.1 mm; MBC (Bacillus subtilis [13]): 64 µg/mL (≈ 134 µM)
3 | Fc1ccc(/C(Cn2nnc3ccccc32)=N\Nc2nc(-c3ccc(Cl)cc3)cs2)cc1 | 20.2 mm | 64 µg/mL (≈ 138 µM) | 64 µg/mL (≈ 138 µM) | inactive | – | 16 µg/mL (≈ 34.6 µM) | 64 µg/mL (≈ 138 µM) | 16 µg/mL (≈ 34.6 µM) | 16 µg/mL (≈ 34.6 µM) | 32 µg/mL (≈ 69.1 µM) | 1 | – | 21.4 mm | inactive | 19.1 mm | inactive | inactive | 4 | 25.9 mm | 32 µg/mL (≈ 69.1 µM) | MBC99.9 (Escherichia coli [3]): inactive
4 | FC(F)(F)c1cc(/C(Cn2nnc3ccccc32)=N\Nc2nc(-c3ccc(Cl)cc3)cs2)cc(C(F)(F)F)c1 | – | inactive | – | 128 µg/mL (≈ 220 µM) | 256 µg/mL (≈ 441 µM) | – | – | 16 µg/mL (≈ 27.5 µM) | 64 µg/mL (≈ 110 µM) | inactive | 4 | 18.7 mm | 19.7 mm | inactive | – | inactive | inactive | – | – | – | diameter of the inhibition zone (DIZ) (Candida albicans [1]): inactive; MBC99.9 (Pseudomonas aeruginosa [2]): inactive; MFC99.9 (Candida albicans [4]): inactive; MIC (Candida albicans [4]): inactive; diameter of the inhibition zone (DIZ) (Staphylococcus aureus [5]): inactive; MBC99.9 (Staphylococcus aureus [7]): inactive; diameter of the inhibition zone (DIZ) (Pseudomonas aeruginosa [12]): inactive
5 | Fc1ccc(/C(Cn2nnc3ccccc32)=N\Nc2nc(-c3ccc(F)cc3)cs2)cc1 | 21.1 mm | 128 µg/mL (≈ 287 µM) | 256 µg/mL (≈ 573 µM) | 128 µg/mL (≈ 287 µM) | 128 µg/mL (≈ 287 µM) | 16 µg/mL (≈ 35.8 µM) | 32 µg/mL (≈ 71.7 µM) | 16 µg/mL (≈ 35.8 µM) | 64 µg/mL (≈ 143 µM) | 64 µg/mL (≈ 143 µM) | 4 | 15 mm | 19.1 mm | – | 11.8 mm | – | 64 µg/mL (≈ 143 µM) | 2 | 20.1 mm | 128 µg/mL (≈ 287 µM) | MBC (Bacillus subtilis [13]): 128 µg/mL (≈ 287 µM)
6 | NYSTATIN | – | – | – | – | – | – | – | – | – | – | 2 | – | – | – | – | – | – | 2 | – | – | MFC99.9 (Candida albicans [4]): 32 µg/mL; MIC (Candida albicans [4]): 16 µg/mL; MFC99.9 (Aspergillus niger [6]): 32 µg/mL; MIC (Aspergillus niger [6]): 16 µg/mL
